Data from ChEMBL document CHEMBL1817562, “Docking and SAR studies of D- and L-isofagomine isomers as human β-glucocerebrosidase inhibitors” (Bioorg Med Chem, 2011).

Assays:
[1] = biological target: Sucrase-isomaltase, intestinal (Rattus norvegicus) (UniProt P23739); conditions: 1000 uM
[2] = test system: Canavalia ensiformis; assay: Inhibition of jack beans alpha-mannosidase assessed as production of p-nitrophenol at 1000 uM by spectrophotometry
Outline: (§1)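 p-Nitrophenyl glycoside matched to each enzyme, 2 mM, with enzyme at that enzyme's optimum pH: Penicillium decumbens α-L-rhamnosidase pH 4.0, bovine liver β-galactosidase pH 6.8, coffee bean α-galactosidase pH 6.5, jack bean α-mannosidase pH 4.5, snail β-mannosidase pH 4.5. Stopped with 400 mM Na2CO3; released p-nitrophenol read at 400 nm.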

[3] = Inhibition of almond beta-glucosidase assessed as production of p-nitrophenol using p-nitrophenyl glycoside as substrate by spectrophotometry
[4] = Inhibition of rat intestinal cellobiase assessed as production of p-nitrophenol by spectrophotometry
[5] = species on record: Rattus norvegicus; conditions: 1000 uM
[6] = test system: Oryza sativa; conditions: 1000 uM
[7] = biological target: Sucrase-isomaltase, intestinal (Rattus norvegicus) (UniProt P23739); conditions: 1000 uM; remark: listed apart in the source
[8] = biological target: T1, Beta-galactosidase (Bos taurus, UniProt Q58D55); assay: Inhibition of bovine liver beta-galactosidase assessed as production of p-nitrophenol by spectrophotometry
T1 sequence (Q58D55 whole entry): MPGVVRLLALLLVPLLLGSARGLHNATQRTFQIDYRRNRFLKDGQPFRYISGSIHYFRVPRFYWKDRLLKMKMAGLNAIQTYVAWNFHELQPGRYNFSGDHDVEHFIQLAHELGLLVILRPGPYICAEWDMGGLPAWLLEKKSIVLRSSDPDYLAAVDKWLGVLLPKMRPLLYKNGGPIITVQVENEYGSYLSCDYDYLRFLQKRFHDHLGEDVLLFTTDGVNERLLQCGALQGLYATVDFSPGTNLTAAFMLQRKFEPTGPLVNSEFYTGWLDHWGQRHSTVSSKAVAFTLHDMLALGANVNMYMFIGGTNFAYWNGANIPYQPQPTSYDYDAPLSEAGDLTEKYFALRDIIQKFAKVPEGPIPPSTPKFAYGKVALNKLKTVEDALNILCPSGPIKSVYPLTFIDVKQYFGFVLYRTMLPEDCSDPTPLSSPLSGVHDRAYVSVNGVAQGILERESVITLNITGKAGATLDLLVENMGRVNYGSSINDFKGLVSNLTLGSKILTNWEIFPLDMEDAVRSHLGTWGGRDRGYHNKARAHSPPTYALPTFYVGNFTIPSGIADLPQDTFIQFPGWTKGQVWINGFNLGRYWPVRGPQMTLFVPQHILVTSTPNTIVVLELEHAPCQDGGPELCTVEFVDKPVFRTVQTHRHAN

[9] = biological target: T2, Tissue alpha-L-fucosidase (Bos taurus) (UniProt Q2KIM0); conditions: 1000 uM
T2 sequence (whole entry): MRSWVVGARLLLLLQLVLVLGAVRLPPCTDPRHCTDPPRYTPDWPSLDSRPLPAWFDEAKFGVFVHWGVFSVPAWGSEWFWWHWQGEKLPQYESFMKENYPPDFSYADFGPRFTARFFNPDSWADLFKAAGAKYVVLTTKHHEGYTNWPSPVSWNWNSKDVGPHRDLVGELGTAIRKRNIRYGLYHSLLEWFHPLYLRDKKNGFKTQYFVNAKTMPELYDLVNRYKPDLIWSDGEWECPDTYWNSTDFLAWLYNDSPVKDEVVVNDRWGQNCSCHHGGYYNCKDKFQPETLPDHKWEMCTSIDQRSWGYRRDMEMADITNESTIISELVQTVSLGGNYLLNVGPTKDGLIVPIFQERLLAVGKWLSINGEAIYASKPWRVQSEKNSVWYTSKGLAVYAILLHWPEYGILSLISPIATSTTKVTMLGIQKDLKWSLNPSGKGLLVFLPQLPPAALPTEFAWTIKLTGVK

[10] = Inhibition of coffee beans alpha-galactosidase assessed as production of p-nitrophenol by spectrophotometry; set-up: species or system Coffea
Outline: (§2)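 Commercial enzymes were assayed at their own optimum pH: bovine epididymis α-L-fucosidase pH 5.5, bovine liver β-galactosidase pH 6.8, coffee bean α-galactosidase pH 6.5. Reactions contained 2 mM of the matching p-nitrophenyl glycoside plus enzyme. They were stopped with 400 mM Na2CO3, and released p-nitrophenol was read at 400 nm.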

[11] = test system: Helix pomatia; assay: Inhibition of snail beta-mannosidase assessed as production of p-nitrophenol at 1000 uM by spectrophotometry
Outline: as §1

[12] = biological target: Lactase/phlorizin hydrolase (Rattus norvegicus, UniProt Q02401); assay: Inhibition of rat intestinal lactase assessed as production of p-nitrophenol by spectrophotometry
Lactase/phlorizin hydrolase, sequence (Q02401 868-1928 limits assumed): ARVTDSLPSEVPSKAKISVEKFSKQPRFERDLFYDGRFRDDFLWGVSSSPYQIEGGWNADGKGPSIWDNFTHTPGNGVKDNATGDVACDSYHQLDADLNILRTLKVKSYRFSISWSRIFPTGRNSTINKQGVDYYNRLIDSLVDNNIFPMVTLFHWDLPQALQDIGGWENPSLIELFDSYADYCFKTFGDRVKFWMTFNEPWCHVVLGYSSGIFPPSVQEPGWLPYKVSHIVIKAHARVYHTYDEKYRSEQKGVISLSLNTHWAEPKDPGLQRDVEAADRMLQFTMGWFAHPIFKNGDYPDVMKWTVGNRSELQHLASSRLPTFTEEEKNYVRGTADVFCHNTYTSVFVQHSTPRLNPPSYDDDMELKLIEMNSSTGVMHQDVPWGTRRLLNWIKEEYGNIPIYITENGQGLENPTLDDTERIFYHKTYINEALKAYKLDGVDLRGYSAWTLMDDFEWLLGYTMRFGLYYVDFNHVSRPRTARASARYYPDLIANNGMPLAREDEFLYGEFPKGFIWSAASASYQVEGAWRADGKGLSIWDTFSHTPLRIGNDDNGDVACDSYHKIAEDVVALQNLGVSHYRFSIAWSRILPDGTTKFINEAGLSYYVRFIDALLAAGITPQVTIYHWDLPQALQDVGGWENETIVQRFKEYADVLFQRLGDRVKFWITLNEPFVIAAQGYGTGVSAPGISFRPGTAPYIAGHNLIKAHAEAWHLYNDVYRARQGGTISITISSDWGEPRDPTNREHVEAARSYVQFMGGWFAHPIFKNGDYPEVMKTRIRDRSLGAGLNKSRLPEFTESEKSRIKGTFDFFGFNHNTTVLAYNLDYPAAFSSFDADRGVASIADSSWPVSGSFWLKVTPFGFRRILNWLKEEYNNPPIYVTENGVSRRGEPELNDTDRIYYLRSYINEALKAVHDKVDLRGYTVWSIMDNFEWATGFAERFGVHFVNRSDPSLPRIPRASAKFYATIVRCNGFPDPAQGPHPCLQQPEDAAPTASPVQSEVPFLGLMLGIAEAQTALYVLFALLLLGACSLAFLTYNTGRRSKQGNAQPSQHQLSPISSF

[13] = test system: Penicillium decumbens; assay: Inhibition of Penicillium decumbens alpha-L-rhamnosidase assessed as production of p-nitrophenol at 1000 uM by spectrophotometry
Outline: as §1

[14] = biological target: T3, Beta-galactosidase (Bos taurus) (UniProt Q58D55); assay: Inhibition of bovine liver beta-galactosidase assessed as production of p-nitrophenol at 1000 uM by spectrophotometry
T3 sequence (whole entry): T1 sequence (Q58D55 whole entry)
Outline: as §1

[15] = biological target: T4, Glucosylceramidase (Bos taurus) (UniProt Q2KHZ8); assay: Inhibition of bovine liver beta-glucosidase assessed as production of p-nitrophenol using p-nitrophenyl glycoside as substrate at 1000 uM by spectrophotometry
T4 sequence (whole entry): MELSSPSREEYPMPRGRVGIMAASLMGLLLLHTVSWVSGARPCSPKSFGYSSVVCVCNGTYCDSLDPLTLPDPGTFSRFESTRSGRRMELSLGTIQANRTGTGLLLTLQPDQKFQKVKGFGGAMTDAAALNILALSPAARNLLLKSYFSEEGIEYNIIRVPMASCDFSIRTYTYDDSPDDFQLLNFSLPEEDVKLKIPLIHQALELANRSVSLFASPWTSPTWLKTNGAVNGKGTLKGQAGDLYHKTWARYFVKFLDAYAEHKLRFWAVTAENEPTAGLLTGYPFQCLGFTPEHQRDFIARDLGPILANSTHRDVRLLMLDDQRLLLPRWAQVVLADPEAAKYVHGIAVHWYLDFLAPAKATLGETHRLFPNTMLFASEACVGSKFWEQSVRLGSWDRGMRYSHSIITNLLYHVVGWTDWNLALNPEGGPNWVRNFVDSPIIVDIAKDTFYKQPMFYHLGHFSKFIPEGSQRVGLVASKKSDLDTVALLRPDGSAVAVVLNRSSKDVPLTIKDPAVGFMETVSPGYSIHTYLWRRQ

[16] = biological target: T5, Lysosomal acid glucosylceramidase (Homo sapiens) (UniProt P04062); conditions: 1000 uM
T5 sequence (whole entry): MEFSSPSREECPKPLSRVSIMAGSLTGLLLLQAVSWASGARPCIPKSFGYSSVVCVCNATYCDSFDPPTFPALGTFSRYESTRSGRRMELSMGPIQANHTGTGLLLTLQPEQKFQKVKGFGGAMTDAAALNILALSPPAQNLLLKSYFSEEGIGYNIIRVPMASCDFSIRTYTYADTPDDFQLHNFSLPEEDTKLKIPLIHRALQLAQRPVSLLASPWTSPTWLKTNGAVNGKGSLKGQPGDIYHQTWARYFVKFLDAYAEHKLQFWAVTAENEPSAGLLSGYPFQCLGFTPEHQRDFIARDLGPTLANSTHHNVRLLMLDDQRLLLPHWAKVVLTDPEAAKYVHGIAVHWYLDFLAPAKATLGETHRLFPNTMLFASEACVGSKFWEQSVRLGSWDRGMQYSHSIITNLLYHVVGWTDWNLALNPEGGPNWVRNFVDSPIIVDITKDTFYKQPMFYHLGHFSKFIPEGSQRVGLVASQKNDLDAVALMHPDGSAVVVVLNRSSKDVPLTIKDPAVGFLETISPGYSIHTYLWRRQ

[17] = biological target: T6, Tissue alpha-L-fucosidase (Bos taurus, UniProt Q2KIM0); assay: Inhibition of bovine epididymis alpha-L-fucosidase assessed as production of p-nitrophenol by spectrophotometry
T6 sequence (Q2KIM0 whole entry): T2 sequence (whole entry)
Outline: as §2

[18] = Inhibition of rat intestinal maltase assessed as production of D-glucose using maltose as substrate after 10 to 30 mins by spectrophotometry
Outline: (§3)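 Enzymes were rice α-glucosidase at pH 5.0 and rat small-intestine brush border membranes (Kessler method) at pH 5.8. Each reaction contained 25 mM maltose and enzyme and was incubated 10–30 min at 37 °C. Reactions were stopped by heating at 100 °C for 3 min, then centrifuged. Released D-glucose was measured with a glucose test reagent by absorbance at 505 nm.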

[19] = Inhibition of rice alpha-glucosidase assessed as production of D-glucose using maltose as substrate after 10 to 30 mins by spectrophotometry; set-up: species or system Oryza sativa
Outline: as §3

[20] = test system: Coffea; assay: Inhibition of coffee beans alpha-galactosidase assessed as production of p-nitrophenol at 1000 uM by spectrophotometry
Outline: as §1

[21] = biological target: T7, Sucrase-isomaltase, intestinal (Rattus norvegicus, UniProt P23739); assay: Inhibition of rat intestinal sucrase assessed as release of D-glucose at by spectrophotometry
T7 sequence (P23739 1-1013 limits assumed): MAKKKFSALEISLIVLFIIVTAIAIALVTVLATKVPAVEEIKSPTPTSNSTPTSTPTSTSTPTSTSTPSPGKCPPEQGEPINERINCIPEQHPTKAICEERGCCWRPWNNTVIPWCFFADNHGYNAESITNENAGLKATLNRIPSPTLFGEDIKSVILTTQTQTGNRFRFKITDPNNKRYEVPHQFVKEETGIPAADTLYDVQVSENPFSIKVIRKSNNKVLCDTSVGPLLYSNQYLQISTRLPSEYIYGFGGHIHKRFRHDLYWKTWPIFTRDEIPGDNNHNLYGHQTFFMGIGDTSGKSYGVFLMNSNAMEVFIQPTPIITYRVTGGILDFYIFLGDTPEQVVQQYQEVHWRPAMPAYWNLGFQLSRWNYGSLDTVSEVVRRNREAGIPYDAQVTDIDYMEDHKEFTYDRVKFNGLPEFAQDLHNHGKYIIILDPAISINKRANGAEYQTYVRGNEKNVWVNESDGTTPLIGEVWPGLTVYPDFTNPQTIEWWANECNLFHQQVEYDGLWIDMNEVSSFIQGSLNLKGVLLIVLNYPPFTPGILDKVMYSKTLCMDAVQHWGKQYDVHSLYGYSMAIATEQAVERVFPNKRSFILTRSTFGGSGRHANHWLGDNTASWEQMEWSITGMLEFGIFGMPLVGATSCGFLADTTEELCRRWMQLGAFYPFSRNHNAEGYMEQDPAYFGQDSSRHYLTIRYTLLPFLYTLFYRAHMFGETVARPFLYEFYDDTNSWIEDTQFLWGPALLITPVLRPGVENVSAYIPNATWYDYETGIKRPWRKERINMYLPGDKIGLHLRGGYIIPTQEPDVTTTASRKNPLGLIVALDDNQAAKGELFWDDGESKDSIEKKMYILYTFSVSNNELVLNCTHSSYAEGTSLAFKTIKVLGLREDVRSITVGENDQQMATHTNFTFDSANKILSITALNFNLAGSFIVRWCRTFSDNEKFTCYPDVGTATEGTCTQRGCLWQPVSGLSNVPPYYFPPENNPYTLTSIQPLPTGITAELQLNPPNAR
T7 sequence (P23739 1014-1841 limits assumed): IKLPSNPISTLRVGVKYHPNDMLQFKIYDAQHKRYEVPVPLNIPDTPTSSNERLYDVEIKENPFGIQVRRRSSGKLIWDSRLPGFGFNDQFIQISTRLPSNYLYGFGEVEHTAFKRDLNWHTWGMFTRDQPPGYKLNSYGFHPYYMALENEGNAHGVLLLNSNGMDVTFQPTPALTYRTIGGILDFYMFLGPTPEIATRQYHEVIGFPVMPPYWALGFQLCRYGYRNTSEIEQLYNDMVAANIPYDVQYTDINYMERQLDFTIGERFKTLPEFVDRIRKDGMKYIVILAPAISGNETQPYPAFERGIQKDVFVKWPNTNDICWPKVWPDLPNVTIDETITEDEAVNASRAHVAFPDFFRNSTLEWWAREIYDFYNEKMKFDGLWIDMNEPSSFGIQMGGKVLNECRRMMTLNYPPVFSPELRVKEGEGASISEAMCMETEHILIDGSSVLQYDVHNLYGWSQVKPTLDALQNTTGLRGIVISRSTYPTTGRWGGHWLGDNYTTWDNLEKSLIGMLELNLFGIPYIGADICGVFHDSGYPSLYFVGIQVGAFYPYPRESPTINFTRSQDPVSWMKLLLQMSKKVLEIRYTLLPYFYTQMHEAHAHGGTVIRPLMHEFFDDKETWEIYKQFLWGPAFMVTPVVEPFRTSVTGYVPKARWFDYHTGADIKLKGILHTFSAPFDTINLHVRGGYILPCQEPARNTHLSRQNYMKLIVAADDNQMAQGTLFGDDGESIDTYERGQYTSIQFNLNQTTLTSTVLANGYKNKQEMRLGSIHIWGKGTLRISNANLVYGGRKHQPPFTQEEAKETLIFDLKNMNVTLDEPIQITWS

[22] = test system: Prunus dulcis; conditions: 1000 uM
[23] = biological target: Lactase/phlorizin hydrolase (Rattus norvegicus) (UniProt Q02401); conditions: 1000 uM
Lactase/phlorizin hydrolase (Rattus norvegicus), sequence (Q02401 868-1928 limits assumed): as the sequence (Q02401 868-1928 limits assumed) above

[24] = species on record: Rattus norvegicus; assay: Inhibition of rat intestinal cellobiase assessed as production of p-nitrophenol at 1000 uM by spectrophotometry
[25] = biological target: T7, Sucrase-isomaltase, intestinal; assay: Inhibition of rat intestinal isomaltase assessed as production of p-nitrophenol at by spectrophotometry
[26] = Inhibition of rice alpha-glucosidase; set-up: species or system Oryza sativa
Outline: as §3

[27] = Inhibition of rat intestinal maltase
Outline: as §3

Sucrase-isomaltase, intestinal (Rattus norvegicus), sequence (P23739 1-1013 limits assumed): as the sequence (P23739 1-1013 limits assumed) above
Sucrase-isomaltase, intestinal (Rattus norvegicus), sequence (P23739 1014-1841 limits assumed): as the sequence (P23739 1014-1841 limits assumed) above

| Structure (SMILES) | inhibition [1] | inhibition [2] | IC50 [3] | IC50 [4] | inhibition [5] | inhibition [6] | inhibition [7] | inhibition [9] | IC50 [10] | inhibition [11] | IC50 [12] | inhibition [13] | inhibition [15] | inhibition [16] | IC50 [18] | IC50 [19] | inhibition [20] | IC50 [21] | inhibition [22] | also measured |
| --- | --- | --- | --- | --- | --- | --- | --- | --- | --- | --- | --- | --- | --- | --- | --- | --- | --- | --- | --- | --- |
| OC[C@H]1CNC[C@@H](O)[C@H]1O | < 50% | < 50% | 3.2 µM | 4.5 µM | < 50% | < 50% | < 50% | < 50% | 144 µM | < 50% | 0.51 µM | < 50% |  |  |  |  |  |  |  | IC50 [8]: 21 µM |
| OC[C@@H]1CNC[C@H](O)[C@@H]1O | < 50% | < 50% | 983 µM | 607 µM | < 50% | < 50% | < 50% | < 50% | 450 µM | < 50% | 90 µM | < 50% | < 50% | < 50% |  |  |  |  |  | inhibition [14]: < 50% |
| OC[C@@H]1NCC[C@@H](O)[C@H]1O |  | < 50% |  | 809 µM |  |  | < 50% |  |  | < 50% | 122 µM | < 50% | < 50% | < 50% | 357 µM | 188 µM | < 50% | 225 µM | < 50% | IC50 [17]: 260 µM |
| OC[C@H]1NCC[C@@H](O)[C@@H]1O [FAGOMINE] |  | < 50% |  |  |  |  |  | < 50% |  | < 50% |  | < 50% |  |  | 113 µM | 320 µM | < 50% | 34 µM | < 50% | inhibition [23]: < 50%; inhibition [24]: < 50%; IC50 [25]: 37 µM |
| OC[C@H]1NC[C@H](O)[C@@H](O)[C@@H]1O [DUVOGLUSTAT] |  | < 50% | 80 µM | 327 µM |  |  |  |  | 880 µM | < 50% |  | < 50% | < 50% |  | 0.65 µM | 0.03 µM |  |  |  |  |
| OCC1(O)CNC[C@H]1O (single isomer, unassigned) |  |  |  |  |  |  |  |  |  |  |  |  |  |  |  |  |  |  |  | Ki [26]: 4 µM; Ki [27]: 6 µM |
| OC[C@H]1CNC[C@@H](O)[C@@H]1O [AFEGOSTAT] |  | < 50% | 0.98 µM | 0.3 µM |  | < 50% |  | < 50% |  | < 50% | 0.12 µM | < 50% |  |  | 653 µM |  | < 50% | 531 µM |  | IC50 [25]: 290 µM; IC50 [8]: 3.6 µM |
| OC[C@H]1NCC[C@@H](O)[C@H]1O | < 50% | < 50% |  |  | < 50% | < 50% | < 50% | < 50% | 8 µM | < 50% |  | < 50% | < 50% | < 50% |  |  |  |  | < 50% | inhibition [23]: < 50%; inhibition [24]: < 50%; inhibition [14]: < 50% |
